# Key:
# MCF7 [1] = test: Antitumor activity against human MCF7 cells after 6 days by SRB assay; assay type: functional; design: concentration or dose not given beside the values
# How it was run: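 MCF7 breast cancer cells were grown in RPMI 1640 with 10% FBS and antibiotic-antimycotic at 37 °C under 5% CO2. They were seeded at 50,000 cells/mL and exposed to inhibitor for six days. Cells were fixed with ice-cold TCA for 1 h, stained with SRB for 30 min at RT, washed with 1% acetic acid and solubilized in 10 mM Tris. A515 was read. […].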
# A549 = test: Cytotoxicity against human A549 cells after 6 days by SRB assay; assay type: functional, cell-based; conditions: A549, 144 h
# How it was run: (§1)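 Cells were plated at 50,000 cells/mL in a humidified 5% CO2 atmosphere at 37 °C and incubated with inhibitors for six days. They were then fixed 1 h in cold TCA, stained 30 min at RT with SRB, washed with 1% acetic acid and solubilized in 10 mM Tris before reading at 515 nm. Means of four duplicate samples were expressed relative to solvent control, with IC50 from nonlinear regression.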
# [2] = target: Nicotinamide phosphoribosyltransferase (Homo sapiens, UniProt P43490); test: Inhibition of human NAmPRTase by HPLC analysis
# HCT-116 = test: Cytotoxicity against human HCT116 cells after 6 days by SRB assay; assay type: functional, cell-based; conditions: HCT-116, 144 h; how it was run: as §1
# HT-1080 = test: Cytotoxicity against human HT1080 cells after 6 days by SRB assay; assay type: functional, cell-based; conditions: HT-1080, 144 h; how it was run: as §1
# K562 = test: Cytotoxicity against human K562 cells after 6 days by SRB assay; assay type: functional, cell-based; conditions: K562, 144 h; how it was run: as §1
# MCF7 [3] = test: Antitumor activity against human MCF7 cells at 10 uM after 6 days by SRB assay; assay type: functional, cell-based; conditions: MCF7, 144 h
# How it was run: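 MCF7 cells were cultured in RPMI 1640 with 10% FBS at 37 °C and 5% CO2, plated at 50,000 cells/mL, and given a fixed 10 µM compound for six days. Viability was read by SRB staining after TCA fixation, Tris solubilization and absorbance at 515 nm. […], as means of three experiments with standard deviations.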
# SNU-638 = test: Cytotoxicity against human SNU638 cells after 6 days by SRB assay; assay type: functional, cell-based; conditions: SNU-638, 144 h; how it was run: as §1
# Nicotinamide phosphoribosyltransferase, sequence (P43490 whole entry): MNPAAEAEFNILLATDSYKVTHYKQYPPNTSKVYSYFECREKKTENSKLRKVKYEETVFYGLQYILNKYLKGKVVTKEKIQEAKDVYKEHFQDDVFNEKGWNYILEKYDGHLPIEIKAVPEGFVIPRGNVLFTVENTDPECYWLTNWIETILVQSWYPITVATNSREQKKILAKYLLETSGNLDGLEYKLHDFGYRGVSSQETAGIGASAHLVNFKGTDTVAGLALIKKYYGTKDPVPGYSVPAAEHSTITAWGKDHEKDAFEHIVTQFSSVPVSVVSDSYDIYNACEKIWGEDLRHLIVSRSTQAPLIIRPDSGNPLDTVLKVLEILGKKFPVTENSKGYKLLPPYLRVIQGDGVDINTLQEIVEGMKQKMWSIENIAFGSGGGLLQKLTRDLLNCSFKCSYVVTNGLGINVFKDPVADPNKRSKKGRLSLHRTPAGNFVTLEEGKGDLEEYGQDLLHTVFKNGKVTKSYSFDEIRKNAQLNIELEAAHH
structure (smiles),measurement,setting,value
O=C(/C=C/c1ccc[nH]1)NCCCCC1CCN(C(=O)c2ccccc2)CC1,Cell survival (% of control),MCF7 [1],4.5%
same,IC50,A549,4860 nM
same,IC50,[2],20300 nM
same,IC50,HCT-116,300 nM
same,IC50,HT-1080,3200 nM
same,IC50,K562,1400 nM
same,IC50,MCF7 [3],1290 nM
same,IC50,SNU-638,1700 nM
Nc1cccc(/C=C/C(=O)NCCCCC2CCN(C(=O)c3ccccc3)CC2)c1,Cell survival (% of control),MCF7 [1],103.9%
O=C(/C=C/c1c[nH]cn1)NCCCCC1CCN(C(=O)c2ccccc2)CC1,Cell survival (% of control),MCF7 [1],102.9%
O=C(/C=C/c1c[nH]c2ccccc12)NCCCCC1CCN(C(=O)c2ccccc2)CC1,Cell survival (% of control),MCF7 [1],103.3%
O=C(/C=C/c1cccnc1)NCCCCC1CCN(C(=O)c2ccccc2)CC1 [DAPORINAD],Cell survival (% of control),MCF7 [1],5.6%
same,IC50,A549,< 160 nM
same,IC50,HCT-116,< 160 nM
same,IC50,HT-1080,< 160 nM
same,IC50,K562,> 20000 nM
same,IC50,MCF7 [3],680 nM
same,IC50,SNU-638,< 160 nM
O=C(/C=C/c1ccccc1[N+](=O)[O-])NCCCCC1CCN(C(=O)c2ccccc2)CC1,Cell survival (% of control),MCF7 [1],102.7%
Nc1ncc(/C=C/C(=O)NCCCCC2CCN(C(=O)c3ccccc3)CC2)cn1,Cell survival (% of control),MCF7 [1],103.4%
Cn1cccc1/C=C/C(=O)NCCCCC1CCN(C(=O)c2ccccc2)CC1,Cell survival (% of control),MCF7 [1],103.6%
O=C(/C=C/c1cncnc1)NCCCCC1CCN(C(=O)c2ccccc2)CC1,Cell survival (% of control),MCF7 [1],86.8%
O=C(/C=C/c1cccn1CCC(CO)CO)NCCCCC1CCN(C(=O)c2ccccc2)CC1,Cell survival (% of control),MCF7 [1],105%
O=C(/C=C/c1cn(CCC(CO)CO)c2ccccc12)NCCCCC1CCN(C(=O)c2ccccc2)CC1,Cell survival (% of control),MCF7 [1],104.9%
O=C(/C=C/c1cnn(CCC(CO)CO)c1)NCCCCC1CCN(C(=O)c2ccccc2)CC1,Cell survival (% of control),MCF7 [1],106.6%
O=C(/C=C/c1cccc([N+](=O)[O-])c1)NCCCCC1CCN(C(=O)c2ccccc2)CC1,Cell survival (% of control),MCF7 [1],103.1%
O=C(/C=C/c1cn(CCC(CO)CO)cn1)NCCCCC1CCN(C(=O)c2ccccc2)CC1,Cell survival (% of control),MCF7 [1],104.3%
Nc1ccccc1/C=C/C(=O)NCCCCC1CCN(C(=O)c2ccccc2)CC1,Cell survival (% of control),MCF7 [1],106.3%
Cc1c2ccncc2c(C)c2c1[nH]c1ccccc12 [ELLIPTECINE],IC50,A549,470 nM
same,IC50,HCT-116,410 nM
same,IC50,HT-1080,210 nM
same,IC50,K562,380 nM
same,IC50,SNU-638,1640 nM
O=C(/C=C/c1cn[nH]c1)NCCCCC1CCN(C(=O)c2ccccc2)CC1,Cell survival (% of control),MCF7 [1],101.7%

# — ChEMBL document CHEMBL1759927, “Design, synthesis and X-ray crystallographic study of NAmPRTase inhibitors as anti-cancer agents” (Eur J Med Chem, 2011)
